# Assay results published in ChEMBL document CHEMBL3244024, “Synthesis and antiallergic activity of some mono- and disubstituted xanthone-2-carboxylic acids” (1978).
# Experiments:
# Rattus norvegicus [1] = assay: Antiallergic activity in iv dosed Sprague-Dawley rat assessed as inhibition of egg albumin-induced passive cutaneous anaphylaxis after 15 to 25 mins relative to disodium cromoglycate
# Rattus norvegicus [2] = assay: Antiallergic activity in iv dosed Sprague-Dawley rat assessed as inhibition of egg albumin-induced passive cutaneous anaphylaxis after 15 to 25 mins relative to disodium cromoglycate; assay type: functional
# Summary of the method: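 Reaginic antiserum from rats immunized with 1.25 mg egg albumin sc plus H. pertussis vaccine ip, bled 11 days later. Recipient rats sensitized intradermally with two antiserum dilutions in 0.1 mL saline. Challenged 24 h later iv with 1.0 mL buffered saline (pH 7.2) holding 1.0 mg albumin, 0.5% Evans blue and test compound. Usually three doses (fivefold increments), ≥5 rats per group.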
Compound,RPCA relative potency (Rattus norvegicus [1]),fold change (FC) (Rattus norvegicus [2])
COc1cc(OC)c2oc3ccc(C(=O)O)cc3c(=O)c2c1,6,
CC(=O)c1ccc2oc3ccc(C(=O)O)cc3c(=O)c2c1,6,
O=C(O)c1ccc2oc3ccc(C(=O)C4CC4)cc3c(=O)c2c1,3,
CC(C)C(=O)c1ccc2oc3ccc(C(=O)O)cc3c(=O)c2c1,3,
C[S+]([O-])c1ccc2oc3ccc(C(=O)O)cc3c(=O)c2c1 (stereo not given) [TIXANOX],25,
CCCCOc1cc([S+](C)[O-])cc2c(=O)c3cc(C(=O)O)ccc3oc12 (stereo not given),260,260
Cc1cc(C)c2oc3ccc(C(=O)O)cc3c(=O)c2c1,1,
CC(C)[S+]([O-])c1ccc2oc3ccc(C(=O)O)cc3c(=O)c2c1 (stereo not given),4,
Cc1cc2oc3ccc(C(=O)O)cc3c(=O)c2cc1C,0.2,
Cc1ccc2oc3ccc(C(=O)O)cc3c(=O)c2c1C,0.2,
CCOc1cc([S+](C)[O-])cc2c(=O)c3cc(C(=O)O)ccc3oc12 (stereo not given),80,
CC(C)Sc1ccc2oc3ccc(C(=O)O)cc3c(=O)c2c1,2,
COc1cc(OC)c2c(=O)c3cc(C(=O)O)ccc3oc2c1,0.1,
CC(C)CCOc1cc([S+](C)[O-])cc2c(=O)c3cc(C(=O)O)ccc3oc12 (stereo not given),100,
C[S+]([O-])c1cc(OC2CCCC2)c2oc3ccc(C(=O)O)cc3c(=O)c2c1 (stereo not given),100,
CCCCCOc1cc([S+](C)[O-])cc2c(=O)c3cc(C(=O)O)ccc3oc12 (stereo not given),90,
COc1cc2oc3ccc(C(=O)O)cc3c(=O)c2cc1OC,2,
CC(C)Oc1cc([S+](C)[O-])cc2c(=O)c3cc(C(=O)O)ccc3oc12 (stereo not given),190,
CS(=O)(=O)c1ccc2oc3ccc(C(=O)O)cc3c(=O)c2c1,7,
CCCOc1cc([S+](C)[O-])cc2c(=O)c3cc(C(=O)O)ccc3oc12 (stereo not given),50,
CCC(=O)c1ccc2oc3ccc(C(=O)O)cc3c(=O)c2c1,2,
O=C(O)c1ccc2oc3ccc(C(=O)C4CCCC4)cc3c(=O)c2c1,2,
CSc1ccc2oc3ccc(C(=O)O)cc3c(=O)c2c1,5,
CCCCCCCCOc1cc([S+](C)[O-])cc2c(=O)c3cc(C(=O)O)ccc3oc12 (stereo not given),35,
